Data published in ChEMBL document CHEMBL1687819, “Identification and characterization of the multidrug resistance gene cfr in a Panton-Valentine leukocidin-positive sequence type 8 methicillin-resistant Staphylococcus aureus IVa (USA300) isolate” (2010).
Converted amounts (≈) assume the structure as drawn.

Tests used:
Type in all cases: functional
[1] = system: Staphylococcus aureus; test: Antibacterial activity against Staphylococcus aureus XU21-T1 harboring cfr-encoding conjugative pSCFS7 and fexA by broth microdilution method
Procedure, shortened: (§1)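 Broth microdilution MICs per CLSI M07-A8 and M100-S20, run side by side on clinical MRSA isolate M05/0060, its plasmid-cured derivative M05/0060-C1, plasmid-free novobiocin-resistant recipient XU21 and transconjugant XU21-T1. Curing was by five serial 24 h passages in BHI broth at 43°C, 200 rpm. Transconjugants came from filter mating, selected on BHI agar with novobiocin 100 µg/ml plus chloramphenicol 30 µg/ml.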

[2] = system: Staphylococcus aureus; test: Antibacterial activity against methicillin-resistant Staphylococcus aureus M05/0060 harboring cfr-encoding conjugative pSCFS7 and fexA by broth microdilution method; procedure, shortened: as §1
[3] = system: Staphylococcus aureus; test: Antibacterial activity against Staphylococcus aureus XU21 by broth microdilution method; procedure, shortened: as §1
[4] = system: Staphylococcus aureus; test: Antibacterial activity against pSCFS7-deficient methicillin-resistant Staphylococcus aureus M05/0060-C1 by broth microdilution method; procedure, shortened: as §1

SMILES | MIC [1] [µg/mL] | MIC [2] [µg/mL] | MIC [3] [µg/mL] | MIC [4] [µg/mL]
O=C(N[C@H](CO)[C@H](O)c1ccc([N+](=O)[O-])cc1)C(Cl)Cl [CHLORAMPHENICOL] | 128 (≈ 396 µM) | 256 (≈ 792 µM) | 8 (≈ 24.8 µM) | 8 (≈ 24.8 µM)
CCC[C@@H]1C[C@@H](C(=O)N[C@@H]([C@H]2O[C@H](SC)[C@H](O)[C@@H](O)[C@H]2O)[C@H](C)Cl)N(C)C1 [CLINDAMYCIN] | ≥ 128 | ≥ 128 | 0.25 (≈ 0.588 µM) | 0.25 (≈ 0.588 µM)
CC[C@H]1OC(=O)[C@H](C)[C@@H](O[C@H]2C[C@@](C)(OC)[C@@H](O)[C@H](C)O2)[C@H](C)[C@@H](O[C@@H]2O[C@H](C)C[C@H](N(C)C)[C@H]2O)[C@](C)(O)C[C@@H](C)C(=O)[C@H](C)[C@@H](O)[C@]1(C)O [ERYTHROMYCIN] | 0.5 (≈ 0.681 µM) | ≥ 64 | 0.5 (≈ 0.681 µM) | ≥ 64
CS(=O)(=O)c1ccc([C@@H](O)[C@@H](CF)NC(=O)C(Cl)Cl)cc1 [FLORFENICOL] | 256 (≈ 715 µM) | 256 (≈ 715 µM) | 4 (≈ 11.2 µM) | 4 (≈ 11.2 µM)
CC(=O)NC[C@H]1CN(c2ccc(N3CCOCC3)c(F)c2)C(=O)O1 [LINEZOLID] | – | 8 (≈ 23.7 µM) | 1 (≈ 2.96 µM) | 1 (≈ 2.96 µM)
Cc1onc(-c2ccccc2)c1C(=O)N[C@@H]1C(=O)N2[C@@H]1SC(C)(C)[C@@H]2C(=O)O [OXACILLIN] | 0.12 (≈ 0.299 µM) | ≥ 32 | 0.12 (≈ 0.299 µM) | ≥ 32
C=C[C@]1(C)C[C@@H](OC(=O)CSCCN(CC)CC)[C@]2(C)[C@H](C)CC[C@]3(CCC(=O)[C@H]32)[C@@H](C)[C@@H]1O [TIAMULIN] | ≥ 128 | ≥ 128 | 1 (≈ 2.03 µM) | 1 (≈ 2.03 µM)
CC1=C\[C@@H](O)CC(=O)Cc2nc(co2)C(=O)N2CCC=C2C(=O)O[C@H](C(C)C)[C@H](C)/C=C/C(=O)NC\C=C\1 [VIRGINIAMYCIN FACTOR M1] | 32 (≈ 60.9 µM) | 32 (≈ 60.9 µM) | 1 (≈ 1.9 µM) | 1 (≈ 1.9 µM)
